From ChEMBL document CHEMBL3085739, “Design, synthesis, and biological evaluation of 2-oxo-3,4-dihydropyrimido[4,5-d]pyrimidinyl derivatives as new irreversible epidermal growth factor receptor inhibitors with improved pharmacokinetic properties” (J Med Chem, 2013) come the findings set out here.

Molecules are shown by their SMILES. Calls of active or inactive are those of the source. The rule behind the calls is not given here.

For data set [1], the system named is NCI-H1975. Kind of data set: Effect on AKT protein level in human NCI-H1975 cells at 3 to 330 nM after 2 hrs by Western blotting analysis. The class given is functional, cell-based. In short, it runs like this: (§1)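 H1975 cells were grown 24 h, then treated for 2 h with DMSO or 3–330 nM compound. Lysates were sonicated, run on SDS-PAGE, blotted to PVDF, blocked in 5% BSA/TBST, and probed for phospho/total EGFR (pY1068), Akt and Erk1/2 (pT202/pY204) with peroxidase secondary antibodies. Blots are representative of three experiments.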

Data set [2] relates to NCI-H1975. Kind of data set: Antiproliferative activity against human NCI-H1975 cells expressing EGFR L858R/T790M double mutant after 72 hrs by MTS assay. It counts as functional, cell-based. The conditions noted are these: NCI-H1975, 72 h. In general terms: Formazan colour is commonly taken as a measure of viable cells.
The target of data set [3] is Tyrosine-protein kinase ABL1 (Homo sapiens) (UniProt P00519). As to the kind of experiment: Binding affinity to ABL1 (unknown origin).
For data set [4], the system named is Mus musculus. Kind of data set: Toxicity in SCID nude mouse xenografted with human NCI-H1975 cells assessed as body weight loss at 10 to 30 mg/kg, po qd after 14 days relative to vehicle-treated control. The class given is organism-based. More on the design: dose 10-30 mg/kg, route oral. The conditions noted are these: in vivo, 336 h. The procedure, abridged:
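SCID mice (6 weeks) were given H1975 cells subcutaneously in the right flank at 2 × 10^6 per mouse. At 200−300 mm3, n = 5 per group were randomized to daily oral vehicle or compound at 10 or 30 mg/kg for 14 days. Vehicle: 1% DMSO, 5% EtOH, 15% castor oil, 79% H2O. Tumors (W²·L/2) and body weight were measured every other day; TGI was calculated against vehicle controls.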

The target in data set [5] is T1, Tyrosine-protein kinase JAK3 (Homo sapiens) (UniProt P52333).
T1 sequence (whole entry): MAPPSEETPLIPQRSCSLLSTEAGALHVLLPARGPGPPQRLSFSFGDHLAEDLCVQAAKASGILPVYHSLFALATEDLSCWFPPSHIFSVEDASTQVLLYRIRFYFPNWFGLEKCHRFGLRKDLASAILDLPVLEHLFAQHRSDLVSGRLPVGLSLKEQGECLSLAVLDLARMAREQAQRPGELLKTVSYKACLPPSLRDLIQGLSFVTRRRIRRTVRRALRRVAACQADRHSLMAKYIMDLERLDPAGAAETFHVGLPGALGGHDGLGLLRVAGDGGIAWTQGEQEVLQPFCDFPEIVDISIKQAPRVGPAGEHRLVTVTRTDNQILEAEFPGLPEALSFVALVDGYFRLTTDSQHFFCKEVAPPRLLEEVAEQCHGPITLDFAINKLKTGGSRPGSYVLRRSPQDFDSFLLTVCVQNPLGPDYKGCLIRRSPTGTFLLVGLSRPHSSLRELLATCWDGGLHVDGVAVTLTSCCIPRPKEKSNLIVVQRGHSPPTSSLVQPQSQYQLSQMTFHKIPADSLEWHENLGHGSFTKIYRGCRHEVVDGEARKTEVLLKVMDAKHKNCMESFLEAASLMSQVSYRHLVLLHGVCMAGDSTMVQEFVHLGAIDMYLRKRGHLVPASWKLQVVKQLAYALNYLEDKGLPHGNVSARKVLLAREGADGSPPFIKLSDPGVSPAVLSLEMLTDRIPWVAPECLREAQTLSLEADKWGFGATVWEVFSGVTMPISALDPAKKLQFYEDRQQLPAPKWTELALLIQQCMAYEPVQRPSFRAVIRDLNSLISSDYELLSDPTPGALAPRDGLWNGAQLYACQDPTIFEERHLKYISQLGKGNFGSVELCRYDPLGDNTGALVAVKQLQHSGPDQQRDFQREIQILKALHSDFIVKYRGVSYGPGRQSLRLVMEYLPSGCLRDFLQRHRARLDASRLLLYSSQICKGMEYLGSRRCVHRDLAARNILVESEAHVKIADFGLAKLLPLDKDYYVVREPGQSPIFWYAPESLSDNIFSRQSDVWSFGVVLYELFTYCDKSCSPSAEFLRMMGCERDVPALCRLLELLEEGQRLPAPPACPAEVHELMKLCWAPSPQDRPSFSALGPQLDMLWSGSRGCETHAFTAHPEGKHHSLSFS
Kind of data set: Binding affinity to JAK3 (unknown origin).

The test system of data set [6] is Mus musculus. Kind of data set: Toxicity in SCID nude mouse xenografted with human NCI-H1975 cells assessed as mortality at 10 to 30 mg/kg, po qd after 14 days. The conditions noted are these: in vivo, 336 h. The class given is organism-based. On the set-up: dose 10-30 mg/kg, route oral. In short, it runs like this: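 SCID mice (six weeks old) implanted subcutaneously in the right flank with H1975 cells (2 × 10⁶/mouse). Once tumours averaged 200−300 mm³, animals were randomized (n = 5 per group) and given vehicle or drug orally once daily for 14 days. Vehicle: 1% DMSO, 5% EtOH, 15% castor oil, 79% H₂O, at 0.1 mL/20 g. Mice were watched for morbidity, and body weight was recorded every other day.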
A general note: In xenograft studies the graft and the host belong to different species.

The nature of data set [7]: Antiproliferative activity against human H1299 cells expressing wild-type EGFR after 72 hrs by MTS assay. The class given is cell-based. The conditions noted are these: NCI-H1299, 72 h. The procedure, abridged: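 MTS proliferation assay: cells exposed to compound for 72 h at six concentrations (0.1 nM to 10 μM), each concentration run six times. Cell number per line set to give an absorbance of 0.5–1.2 at […]. IC50 from a nonlinear sigmoidal dose–response fit. Values are means of at least three independent experiments.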

Data set [8] has as its target Proto-oncogene tyrosine-protein kinase Src (Homo sapiens) (UniProt P12931). As to the kind of experiment: Binding affinity to SRC (unknown origin).
Data set [9] can be described thus: Clearance in Sprague-Dawley rat at 5 mg/kg, iv by LC/MS analysis. The class given is ADME, organism-based. On the set-up: dose 5 mg/kg, route intravenous. The settings on record: in vivo. In short, it runs like this: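 Male Sprague-Dawley rats (180−220 g), n = 4 per route, single iv dose 5 mg/kg or oral gavage 25 mg/kg. Vehicle was 2% DMSO, 4% EtOH, 4% castor oil, 90% H2O. Orbital sinus blood was taken from 2 min to 72 h into heparinized tubes. Plasma levels were measured by LC/MS with propranolol internal standard and analysed by pharmacokinetic modelling.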

Data set [10] deals with Epidermal growth factor receptor (Homo sapiens, UniProt P00533, L858R/T790M). As to the kind of experiment: Binding affinity to EGFR L858R/T790M double mutant (unknown origin).
Data set [11] relates to Epidermal growth factor receptor (Homo sapiens), P00533 [L858R,T790M]. The conditions noted are these: NCI-H1975, 110 nM.
In data set [12] the test system is NCI-H1975. As to the kind of experiment: Effect on EGFR protein level in human NCI-H1975 cells at 3 to 330 nM after 2 hrs by Western blotting analysis. It counts as functional, cell-based. The procedure, abridged:
as §1
On the technique in general: In western blotting, separated proteins are transferred to a membrane and probed.

Sequence of Proto-oncogene tyrosine-protein kinase Src (Homo sapiens) (P12931 2-536 limits assumed): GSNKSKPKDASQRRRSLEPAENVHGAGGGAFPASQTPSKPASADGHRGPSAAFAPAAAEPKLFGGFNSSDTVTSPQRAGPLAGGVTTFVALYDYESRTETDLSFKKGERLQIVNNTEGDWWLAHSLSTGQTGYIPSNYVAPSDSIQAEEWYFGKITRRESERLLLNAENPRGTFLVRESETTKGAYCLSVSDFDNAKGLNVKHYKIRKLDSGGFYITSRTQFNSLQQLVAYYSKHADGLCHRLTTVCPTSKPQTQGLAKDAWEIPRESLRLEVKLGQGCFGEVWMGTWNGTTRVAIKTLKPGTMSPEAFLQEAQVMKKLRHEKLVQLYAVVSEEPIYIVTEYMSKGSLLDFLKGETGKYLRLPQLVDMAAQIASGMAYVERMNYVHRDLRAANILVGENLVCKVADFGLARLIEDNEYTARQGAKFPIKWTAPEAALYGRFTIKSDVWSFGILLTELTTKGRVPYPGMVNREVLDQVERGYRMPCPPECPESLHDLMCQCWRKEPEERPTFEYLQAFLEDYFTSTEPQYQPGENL
Sequence of Epidermal growth factor receptor (Homo sapiens), P00533 [L858R,T790M] (P00533 whole entry T790M/L858R, looked up): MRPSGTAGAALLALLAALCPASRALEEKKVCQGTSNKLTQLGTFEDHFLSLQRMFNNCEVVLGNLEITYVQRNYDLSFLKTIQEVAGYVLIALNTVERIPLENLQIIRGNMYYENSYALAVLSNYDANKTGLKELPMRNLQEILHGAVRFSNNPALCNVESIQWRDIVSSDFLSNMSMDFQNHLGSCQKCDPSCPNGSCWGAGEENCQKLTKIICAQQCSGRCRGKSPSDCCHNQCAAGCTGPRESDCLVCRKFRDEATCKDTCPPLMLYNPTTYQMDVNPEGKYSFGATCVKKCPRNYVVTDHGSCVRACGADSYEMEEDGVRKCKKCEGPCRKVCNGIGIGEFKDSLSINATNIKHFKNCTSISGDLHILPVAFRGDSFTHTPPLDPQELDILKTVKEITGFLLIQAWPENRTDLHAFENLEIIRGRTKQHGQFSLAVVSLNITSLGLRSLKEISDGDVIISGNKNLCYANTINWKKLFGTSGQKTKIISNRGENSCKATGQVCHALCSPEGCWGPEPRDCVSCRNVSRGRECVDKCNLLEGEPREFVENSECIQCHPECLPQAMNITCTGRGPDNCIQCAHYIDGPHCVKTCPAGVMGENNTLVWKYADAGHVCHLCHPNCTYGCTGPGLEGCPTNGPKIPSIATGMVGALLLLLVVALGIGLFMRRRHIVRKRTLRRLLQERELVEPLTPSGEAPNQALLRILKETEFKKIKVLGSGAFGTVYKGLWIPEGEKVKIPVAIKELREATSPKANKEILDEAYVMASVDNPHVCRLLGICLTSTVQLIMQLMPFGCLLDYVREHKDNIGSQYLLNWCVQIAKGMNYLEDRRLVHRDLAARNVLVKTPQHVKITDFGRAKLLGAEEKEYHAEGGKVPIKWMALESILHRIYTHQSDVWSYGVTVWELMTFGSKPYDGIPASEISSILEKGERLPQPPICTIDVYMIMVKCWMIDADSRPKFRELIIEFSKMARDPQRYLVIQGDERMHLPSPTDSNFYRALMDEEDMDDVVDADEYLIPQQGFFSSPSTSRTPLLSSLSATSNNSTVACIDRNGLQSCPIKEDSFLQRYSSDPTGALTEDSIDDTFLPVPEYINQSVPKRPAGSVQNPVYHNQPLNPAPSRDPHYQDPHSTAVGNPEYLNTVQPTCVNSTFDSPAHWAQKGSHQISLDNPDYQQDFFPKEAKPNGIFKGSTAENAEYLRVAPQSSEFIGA
Sequence of Tyrosine-protein kinase ABL1 (Homo sapiens) (P00519 whole entry): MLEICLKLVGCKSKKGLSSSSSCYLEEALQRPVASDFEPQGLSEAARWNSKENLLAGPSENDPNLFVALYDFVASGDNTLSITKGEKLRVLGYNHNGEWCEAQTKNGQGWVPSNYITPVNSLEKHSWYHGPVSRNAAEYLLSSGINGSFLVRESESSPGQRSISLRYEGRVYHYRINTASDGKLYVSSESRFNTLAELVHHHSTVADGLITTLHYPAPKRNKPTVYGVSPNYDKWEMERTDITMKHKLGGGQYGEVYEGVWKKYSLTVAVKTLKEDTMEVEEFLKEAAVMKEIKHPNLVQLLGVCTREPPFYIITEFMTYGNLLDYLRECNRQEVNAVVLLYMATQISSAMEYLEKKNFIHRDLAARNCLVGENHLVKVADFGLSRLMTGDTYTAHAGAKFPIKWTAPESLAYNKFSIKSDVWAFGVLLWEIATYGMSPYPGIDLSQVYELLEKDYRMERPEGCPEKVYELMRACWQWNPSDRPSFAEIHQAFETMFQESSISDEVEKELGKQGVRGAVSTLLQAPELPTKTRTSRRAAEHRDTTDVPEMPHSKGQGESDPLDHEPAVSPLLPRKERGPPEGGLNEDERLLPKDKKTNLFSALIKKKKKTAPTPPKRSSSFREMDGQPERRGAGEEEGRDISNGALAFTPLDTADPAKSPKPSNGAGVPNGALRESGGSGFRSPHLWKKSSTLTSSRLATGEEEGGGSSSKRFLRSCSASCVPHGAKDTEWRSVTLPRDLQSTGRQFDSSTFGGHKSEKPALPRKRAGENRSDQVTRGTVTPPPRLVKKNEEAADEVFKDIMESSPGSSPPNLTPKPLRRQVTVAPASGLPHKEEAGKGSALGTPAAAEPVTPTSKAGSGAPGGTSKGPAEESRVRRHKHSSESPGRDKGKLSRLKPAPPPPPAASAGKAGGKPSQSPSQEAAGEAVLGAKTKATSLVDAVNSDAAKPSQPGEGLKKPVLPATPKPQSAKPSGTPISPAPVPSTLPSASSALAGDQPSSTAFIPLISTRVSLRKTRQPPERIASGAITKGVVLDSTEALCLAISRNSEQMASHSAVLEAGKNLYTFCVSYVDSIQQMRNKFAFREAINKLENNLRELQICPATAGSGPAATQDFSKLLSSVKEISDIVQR
Sequence of Epidermal growth factor receptor (P00533 25-1210 T790M/L858R limits assumed): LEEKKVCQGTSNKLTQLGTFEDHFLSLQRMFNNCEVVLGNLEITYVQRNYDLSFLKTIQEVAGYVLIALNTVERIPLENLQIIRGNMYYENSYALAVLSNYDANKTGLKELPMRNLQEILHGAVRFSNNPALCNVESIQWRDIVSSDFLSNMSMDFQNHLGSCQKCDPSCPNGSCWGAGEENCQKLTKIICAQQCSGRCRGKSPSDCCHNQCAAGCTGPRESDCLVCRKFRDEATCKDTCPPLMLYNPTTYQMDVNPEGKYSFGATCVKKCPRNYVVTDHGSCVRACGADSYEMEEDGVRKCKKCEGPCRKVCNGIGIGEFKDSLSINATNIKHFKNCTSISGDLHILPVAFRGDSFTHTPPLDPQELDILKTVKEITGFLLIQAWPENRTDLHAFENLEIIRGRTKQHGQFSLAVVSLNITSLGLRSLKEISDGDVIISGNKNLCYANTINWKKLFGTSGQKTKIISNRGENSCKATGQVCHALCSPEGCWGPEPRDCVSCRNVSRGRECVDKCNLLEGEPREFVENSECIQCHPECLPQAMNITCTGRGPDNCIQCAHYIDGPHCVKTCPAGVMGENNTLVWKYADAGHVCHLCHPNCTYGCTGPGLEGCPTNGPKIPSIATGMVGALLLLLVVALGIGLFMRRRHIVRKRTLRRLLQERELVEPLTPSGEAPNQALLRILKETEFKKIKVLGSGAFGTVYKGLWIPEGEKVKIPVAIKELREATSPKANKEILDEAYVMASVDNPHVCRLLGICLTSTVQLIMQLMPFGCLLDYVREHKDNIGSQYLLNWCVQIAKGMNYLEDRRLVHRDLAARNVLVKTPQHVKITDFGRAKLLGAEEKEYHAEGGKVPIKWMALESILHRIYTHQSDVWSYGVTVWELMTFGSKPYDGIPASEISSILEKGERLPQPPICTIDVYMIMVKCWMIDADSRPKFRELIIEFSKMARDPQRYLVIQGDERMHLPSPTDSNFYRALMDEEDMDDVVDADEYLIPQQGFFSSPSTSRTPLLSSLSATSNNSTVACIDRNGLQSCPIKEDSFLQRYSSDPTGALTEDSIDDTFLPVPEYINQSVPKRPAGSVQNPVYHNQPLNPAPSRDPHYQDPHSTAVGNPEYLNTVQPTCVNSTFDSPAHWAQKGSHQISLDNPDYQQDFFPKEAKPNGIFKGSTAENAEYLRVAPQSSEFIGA

`C=CC(=O)N1CC[C@H](N2C(=O)N(c3ccccc3)Cc3cnc(Nc4ccc(N5CCN(C)CC5)c(C)c4)nc32)C1`: the outcome in the data set with NCI-H1975 [1] and in the data set with NCI-H1975 [12] was inactive. Further, the IC50 in the data set on NCI-H1975 [2] is 47 nM; in data set [7] it was 5100 nM. Moreover, the result in [3], in data set [5] and in data set [8] was Active. Further, the Activity with Mus musculus [4] is listed as below 5%; in the data set with Mus musculus [6] it was “Non-toxic”. Also, the clearance in data set [9] is 51.7 mL/min/kg. Moreover, binding in data set [10] was characterised by a dissociation constant (Kd) of 1.4 nM. In addition, the inhibition result in [11] was “Active”.

In general, IC50 refers to the concentration that gives 50% inhibition. A lower IC50 goes with higher potency. The term clearance denotes the volume of plasma or blood freed of the substance per unit of time. A low value points to a low capacity for elimination. One may read the Kd as the free concentration of one partner at which half of the binding sites on the other are occupied at equilibrium, for simple one-to-one binding. Higher therefore signals lower affinity.
